# Compounds with a hit are over-represented: about 1.3% of the library has one in this group of screens.
# Diaph inh CS: counter-screen for diaphorase-based assays: diaphorase inhibitors and chemical oxidizers | diaphorase resazurin-to-resorufin fluorescence, NADH, 16 min; bacterial (C. kluyveri) enzyme, not human | inhibition, % at 20 µM | 190,000 compounds, 0.69% hits;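 active = primary screen inhibition at 20 µM above a set limit, cut at about 50% in these data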;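 note: plate controls were DMSO with full reaction for no effect and wells lacking NADH for full effect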
#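 System: Diaphorase enzyme from Clostridium kluyveri | Amount: Enzyme working solution with 0.14 U/mL diaphorase | Benchmarks: No-NADH positive control and DMSO neutral control | Signal: Fluorescence of resorufin formed from resazurin, Ex 544/Em 590 nm | Schedule: 16-min room-temperature incubation before reading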
# HKDC1 inhibitor: inhibitors of human hexokinase HKDC1; Q2TB90; recombinant HKDC1, G6PDH/diaphorase resazurin coupled fluorescence; inhibition, % at 20 µM; 340,000 compounds, 0.16% hits;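 active = inhibition above about 35% when tested at 20 µM, limit read from the data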;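 note: plate controls were DMSO wells with enzyme for no effect and DMSO wells lacking enzyme for full effect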
# Target sequence (Q2TB90 whole entry, looked up): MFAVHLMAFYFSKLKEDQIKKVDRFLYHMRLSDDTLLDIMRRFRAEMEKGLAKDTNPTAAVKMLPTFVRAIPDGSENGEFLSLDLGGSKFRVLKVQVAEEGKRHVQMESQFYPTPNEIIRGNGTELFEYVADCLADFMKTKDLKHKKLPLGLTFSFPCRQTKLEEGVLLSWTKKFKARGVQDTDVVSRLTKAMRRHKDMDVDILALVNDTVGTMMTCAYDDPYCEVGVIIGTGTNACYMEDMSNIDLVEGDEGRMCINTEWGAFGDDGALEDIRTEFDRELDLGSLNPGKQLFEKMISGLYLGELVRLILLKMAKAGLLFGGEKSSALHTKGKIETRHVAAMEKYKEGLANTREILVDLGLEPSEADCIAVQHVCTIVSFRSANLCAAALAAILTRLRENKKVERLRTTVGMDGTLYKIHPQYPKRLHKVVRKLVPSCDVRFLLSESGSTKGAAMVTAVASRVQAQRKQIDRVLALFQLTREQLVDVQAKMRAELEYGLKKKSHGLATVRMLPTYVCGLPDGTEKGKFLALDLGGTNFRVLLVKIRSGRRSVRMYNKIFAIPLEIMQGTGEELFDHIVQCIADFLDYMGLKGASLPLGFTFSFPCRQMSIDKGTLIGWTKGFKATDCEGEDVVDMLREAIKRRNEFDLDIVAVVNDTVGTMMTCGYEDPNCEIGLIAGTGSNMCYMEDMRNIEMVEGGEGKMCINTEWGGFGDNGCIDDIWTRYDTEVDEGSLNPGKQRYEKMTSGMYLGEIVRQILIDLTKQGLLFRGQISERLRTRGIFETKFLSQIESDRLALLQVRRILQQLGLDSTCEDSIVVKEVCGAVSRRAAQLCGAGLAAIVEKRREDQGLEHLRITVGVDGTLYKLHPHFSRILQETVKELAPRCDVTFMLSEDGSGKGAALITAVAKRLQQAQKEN
#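 test system = in-house recombinant HK5 (HKDC1) enzyme | amount = HKDC1 at 5 µg/mL | control set = DMSO-enzyme wells negative, buffer-substituted wells positive | compound = one dose of 20 µM, 1% DMSO | schedule = reaction time 90 min, room temperature, protected from light | technique = resorufin fluorescence at 613 nm | reagent = glucose with 1 mM ATP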
# Diaphorase act: activates diaphorase or chemically reduces, flagging diaphorase assay artifacts; activation factor at 20 µM; AID 1229; Diaphorase/resazurin coupled assay, resorufin fluorescence, 16 min; stronger effect = higher value; 1 = vehicle wells, 0 = NADH-free wells; 190,000 compounds, 0.005% hits;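 active = diaphorase activity raised at least twofold by the compound at 20 µM; inactive = activation factor below 2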
#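 System – purified diaphorase enzyme from Clostridium kluyveri · Input – enzyme 0.07 U/mL final · Also added – final NADH 0.114 mM, resazurin 0.1 mM · Measured by – fluorescence of resorufin, 544 nm excitation, 590 nm emission · Timing – 16 min enzyme reaction, ambient temperature · Measure – resorufin increase flagging diaphorase activators or reducers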
# G6PDH CS: counter-screen for G6PDH assay hits: L. mesenteroides G6PDH inhibition; Purified L. mesenteroides G6PDH, diaphorase/resazurin coupled fluorescence, 45 min; inhibition, % at 5 µM; 200,000 compounds, 0.12% hits; AID 1020; in the data active = inhibition above about 50%
# Tb hexokinase: blocks Trypanosoma brucei hexokinase 1 activity; recombinant TbHK1, G6PDH-coupled NADH A340; inhibition, % at 10 µM; 220,000 compounds, 0.11% hits; AID 1430;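 active = inhibition of 50% or more in the single-dose primary screen; inactive = inhibition below 50%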
# PfGluPho inh: PfG6PD (Plasmodium falciparum) enzyme inhibition; PfGluPho enzyme, NADPH resazurin-diaphorase fluorescence; inhibition, % at 20 µM; 350,000 compounds, 0.78% hits;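 active = inhibition reaching at least a set limit at 20 µM in the primary screen, cut at about 59% in these data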;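 note: 0% = DMSO wells with substrate and 100% = DMSO wells lacking glucose-6-phosphate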
# HKDC1 act conf: HKDC1 (human) activation, single-dose confirmed; inhibition, % at 20 µM; 740 compounds, 14% hits; shares compounds with HKDC1 inhibitor; recombinant HKDC1, G6PDH/diaphorase resazurin fluorescence; stronger effect = lower value;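 active = inhibition at or below a set negative limit, negative inhibition meaning the enzyme was activated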
# The depositor's hits bear a star; / = no result given; ! = not confirmed by another sample.
SMILES,Diaph inh CS,HKDC1 inhibitor,Diaphorase act,G6PDH CS,Tb hexokinase,PfGluPho inh,HKDC1 act conf
Cc1cccc2cc(C(c3nnnn3CC3CCCO3)N3CCCC4(CCCCC4)C3)c(=O)[nH]c12 (stereo not given),31,/,0.7,6,3,/,/
COc1ccc(S(=O)(=O)N2CCOCC2)cc1NC(=O)CCCOc1ccccc1,/,0,/,/,/,3,/
CC1=NOC(=O)/C1=C\c1ccc(-c2ccc(Br)cc2)o1,7,42*,0.9,2,16,48,12
CC(C)(C)c1c(Cl)c(O)c(-c2ccccc2)c(=O)n1-c1ccccc1,-10,36*,1.1,-2,-4,-22,41
COc1cccc2c1C(=O)C=C(C)C2=O,0,-43,1,54*,47,2,-31
OCCCNC(=S)NC1CCCC1,-3,0,1,9,2,-3,/
COCCNC(=O)CN(C)S(=O)(=O)c1ccc(Br)cc1,14,-6,0.9,-1,3,14,/
CCOC(=O)c1c2ccccc2[n+]([O-])n1CCO,/,-4,/,/,/,-7,/
CCC1=NN2C(=N)/C(=C\c3ccc(OCc4cc(=O)n5nc(CC)sc5n4)c(OC)c3)C(=O)N=C2S1,54*,34,0.5,0,-9,-3,23
Cc1cc(C)cc(C(=O)NC(CC(N)=O)c2ccc(N3CCCCCC3)c([N+](=O)[O-])c2)c1 (stereo not given),/,-2,/,/,/,1,/
O=C(CN1C(=O)NC2(CCCCCC2)C1=O)c1ccc(Cl)s1,/,-1,/,/,/,4,/
O=C(NCCc1ccccc1)c1cnn2c(C(F)F)cc(C3CC3)nc12,64*,47*,0.4,4,1,49,60
CCn1cc(C(=O)OC)c(=O)c2cc(S(=O)(=O)N(C)C3CCCCC3)ccc21,20,-10,0.8,11,-4,4,/
COc1cccc(C(=O)NCC(c2ccco2)N2CCc3ccccc3C2)c1 (stereo not given),/,35,/,/,/,18,0
COc1ccc(/C=C/C(=O)NC(=S)NNC(=O)c2cnccn2)cc1,/,-40,/,/,-85,-11,-58*
CCCCCCCCNCCS(=O)(=O)NC1CCCCC1,/,5,/,/,/,-13,/
Nc1[nH]n(-c2ccccc2)c(=O)c1N=Nc1ccccc1,/,-3,/,/,-3,7,/
Cc1nc2c3cc(F)ccc3n(Cc3ccccc3)c2s1,25,-60,0.8,3,-1,41,-61*
C#CCOCCOCCOCCNc1nc(N2CCN(C(=O)CCCCCCCCCCNC(=O)Cn3cc(CCCCCN)nn3)CC2)nc(N2CCN(C(=O)CCCCCCCCCCNC(=O)[C@@H](CCC(=O)O)n3cc(CCCCCN)nn3)CC2)n1,/,-8,/,/,/,25,/
Cn1cnnc1SCC(=O)Nc1ccc(F)cc1,/,-11,/,/,/,-6,/
NC(=O)C1CCN(c2nc(-c3ccc(Br)cc3)cs2)CC1,-6,11,1.1,0,-4,3,/
CC(C)(CC(=O)c1ccccc1)CC(=O)c1ccccc1,/,-1,/,/,/,-1,/
Cn1c(SSc2ccc(-c3cccnc3)n2C)ccc1-c1cccnc1,/,-341,/,/,/,32,-248*
CCC(=O)OC1(C)C(=O)C2=COC(c3ccc(OC)cc3)=CC2=C(Br)C1=O (stereo not given),/,45*,/,/,-33,26,30
COC(=O)C1=C(C)NC(=O)NC1c1ccc2c(c1)OCO2 (stereo not given),/,-5,/,/,/,-1,/
SMILES,Diaph inh CS,HKDC1 inhibitor,Diaphorase act,G6PDH CS,Tb hexokinase,PfGluPho inh,HKDC1 act conf
O=C(NC(=S)NNC(=O)c1cnccn1)c1ccc(F)cc1,64*,-48,0.4,-4,-4,25,-36*
O=C(CC1Nc2cccc3cccc(c23)NC1=O)Nc1ccc(F)cc1 (stereo not given),37,4,0.6,13,-10,38,/
CC(C)c1ccc(CNC(=O)C(=O)NCCCn2ccnc2)cc1,2,-6,1,3,1,-4,/
COCc1cc(SC2CCCCC2)nc(C)n1,5,46*,0.9,8,1,-17,-28
CSC1=NC(=O)/C(=C\c2cccc3ccccc23)S1,-2,33,1,-11,3,2,-11
CCN(CC)c1ccc(NC(=O)Nc2ccc(C(C)=O)cc2)cc1,16,-1,0.8,-32,-1,40,/
CC(C)N(Cc1ccccc1)C(=O)CN1C(=O)NC2(CCCC2)C1=O,/,-6,/,/,/,3,/
CCCCCCCCCC(=O)NNC(=O)c1c(O)c2ccccc2n(CC)c1=O,-9,-41,1.1,11,2,-59,-21
CCC(=O)Nc1c(C#N)c2nc3ccccc3nc2n1C1CCCCC1,28,14,0.7,4,-4,36,/
Cc1onc(-c2ccccc2Cl)c1C(=O)NCc1cccnc1,13,4,0.9,-12,-1,0,/
O=C(O)c1cc2nc(-c3ccccc3)cc(C(F)(F)F)n2n1,-2,0,1,1,-5,4,/
COc1ccc(C(=O)NCCc2c[nH]c3ccc(OC)cc23)cc1,/,0,/,/,/,2,/
O=C1C=CC2(O[C@H](c3ccccc3)[C@@H](c3ccccc3)O2)[C@H](Sc2ccccc2O)C1,/,29,/,/,/,54,/
O=C1C=C(Nc2ccccc2C(=O)O)c2ccccc2C1=O,/,46*,/,/,-21,39,44
O=[N+]([O-])c1ccc(Sc2nc3ccccc3o2)c([N+](=O)[O-])c1,-5,35*,1.1,7,1,19,30
O=C(CSc1cccc2cccnc12)N/N=C/c1ccc(O)cc1,/,2,/,/,-33,41,/
C[C@H]1CN([C@@H](C)CO)C(=O)c2cc(NS(=O)(=O)c3ccc(Cl)cc3)ccc2O[C@@H]1CN(C)CC1CCCCC1,/,-1,/,/,/,11,/
Cc1cc(C(F)F)n2ncc(C(=O)NCCc3ccc(Cl)cc3)c2n1,49,39*,0.5,-6,-5,17,36
O=C(NNC(=S)Nc1ccc(Cl)c(Cl)c1)c1ccccn1,-10,-57,1.1,-9,-20,-8,-74*
CCCC(NC(=O)Cc1c(C)c2cc3c(C)c(C)oc3c(C)c2oc1=O)C(=O)N[C@@H](Cc1ccccc1)C(=O)O (stereo not given in full),/,52*,/,/,/,-7,-19
CC1(C)C(=O)Nc2ccccc2N1C(=O)COC(=O)c1cc(Cl)cc(Cl)c1,/,-41,/,/,/,-48,-50*
Cc1ccc(N=Cc2cc(Cc3ccccc3Cl)cc([N+](=O)[O-])c2O)c(O)c1,17,30,0.8,47,12,58,30
CC(=NNC(=S)N1CCCCC1)c1cccc(C)n1,/,-40,/,/,/,34,-40*
CC(NNC(=S)N1CCN(c2ccccn2)CC1)c1nccc2ccccc12 (stereo not given),/,-42,/,/,/,-3,-75*
O=C(N/N=C/c1ccoc1)c1ccccc1F,/,0,/,/,/,9,/
